High-throughput results as filed in PubChem.
TbMetRS inhib: blocks T. brucei methionyl-tRNA synthetase activity; purified T. brucei MetRS, ATP depletion, Kinase-Glo luminescence; inhibition, % at 11.9 µM; 360,000 compounds, 0.4% hits;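 active = inhibition above a per-plate cutoff of the control wells' mean inhibition plus 3 SD, cut at about 5.5% in these data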;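 note: 0% = DMSO wells median and 100% = median of wells with control inhibitor compound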
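Assay system: T. brucei methionyl-tRNA synthetase, purified | Medium: HEPES buffer with MgCl2, KCl, DTT, spermine, BSA, pyrophosphatase | Compound: 11.9 µM single point | Incubation: 15 min enzyme-compound preincubation, 2 h reaction, 10 min detection, 25 °C | Measured by: Kinase-Glo luciferase luminescence reporting remaining unconsumed ATP | Measure: % inhibition normalized to control-well medians | Replication: Singlicate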
Pemphigus Ab inh: inhibitors of pemphigus antibody binding to human desmoglein-3 | DSG3-coupled beads, scFv-anti-DSG3-GFP binding, flow cytometry; active compounds read low | AID 588358 | P32926 | binding (percent of control), % at 10 µM | 310,000 compounds, 0.48% hits;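 active = binding more than 3 SD below its plate's average and above zero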;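 note: hits lower antibody fragment binding to DSG3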
Target sequence (P32926 whole entry, looked up, the tested form may be a part): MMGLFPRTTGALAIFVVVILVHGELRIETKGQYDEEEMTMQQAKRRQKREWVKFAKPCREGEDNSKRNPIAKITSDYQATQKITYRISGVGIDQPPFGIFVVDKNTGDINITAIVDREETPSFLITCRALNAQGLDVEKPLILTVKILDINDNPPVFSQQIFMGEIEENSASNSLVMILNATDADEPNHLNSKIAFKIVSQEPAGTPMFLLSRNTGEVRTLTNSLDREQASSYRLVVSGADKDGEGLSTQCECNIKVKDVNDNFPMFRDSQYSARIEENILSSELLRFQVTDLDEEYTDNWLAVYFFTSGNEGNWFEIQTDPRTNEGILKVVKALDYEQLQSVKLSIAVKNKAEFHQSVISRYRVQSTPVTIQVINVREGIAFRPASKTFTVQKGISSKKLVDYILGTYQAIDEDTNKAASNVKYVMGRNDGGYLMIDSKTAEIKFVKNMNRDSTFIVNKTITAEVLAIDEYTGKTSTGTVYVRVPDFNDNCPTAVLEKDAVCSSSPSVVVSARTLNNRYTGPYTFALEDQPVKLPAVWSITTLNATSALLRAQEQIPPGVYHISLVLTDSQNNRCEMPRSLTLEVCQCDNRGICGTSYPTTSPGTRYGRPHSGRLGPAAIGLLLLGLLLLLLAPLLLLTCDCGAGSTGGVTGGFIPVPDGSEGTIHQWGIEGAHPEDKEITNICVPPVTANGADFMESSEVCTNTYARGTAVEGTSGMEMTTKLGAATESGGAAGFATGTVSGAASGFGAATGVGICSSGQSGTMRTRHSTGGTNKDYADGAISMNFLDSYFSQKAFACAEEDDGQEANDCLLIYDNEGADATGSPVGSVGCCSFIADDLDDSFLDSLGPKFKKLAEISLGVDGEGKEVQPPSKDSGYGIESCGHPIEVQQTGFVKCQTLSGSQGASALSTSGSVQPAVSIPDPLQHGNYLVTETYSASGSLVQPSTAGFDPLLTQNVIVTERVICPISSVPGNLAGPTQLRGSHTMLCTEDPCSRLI
NadD block: inhibitors of Staphylococcus aureus NadD | 360,000 compounds, 0.78% hits | purified NadD enzyme, colorimetric absorbance read-out | inhibition, % at 20 µM; in the data active = inhibition above about 26%
Rce1 inhib: blocks yeast Ras-converting enzyme; Q03530; yeast membranes, quenched prenylated peptide cleavage fluorescence; calls only; 290,000 compounds, 0.27% hits; AID 2563;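 active = fall in fluorescence gain of 50% or more versus controls, with final raw signal at or below 3038400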;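 note: plate controls were neutral control wells for no effect and wells lacking membranes for full effect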
core dimer inh: HCV core protein dimerization inhibition. 300,000 compounds, 0.33% hits. inhibition, % at 5 µM. TR-FRET GST/Flag-core106 dimerization, 1536-well;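 active = inhibition above the mean of all tested compounds plus 3 SD, set per screening campaign, cut at about 45% in these data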
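assay system = GST-tagged and Flag-tagged HCV core protein residues 1-106 | controls = unlabelled core106 and no-GST-core106 wells | incubation = compound-protein-antibody incubation 4 h at 22.5 °C | probe or stimulus = Eu donor and XL665 acceptor anti-tag antibodies | read-out = % inhibition based on acceptor/donor emission ratio | signal = TR-FRET 671 and 617 nm emission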
NadD conf: NadD (S. aureus) inhibition, single concentration confirmation | shares compounds with NadD block | purified S. aureus NadD, colorimetric enzyme assay | inhibition, % at 20 µM | 2,000 compounds, 13% hits | AID 624309; in the data active = inhibition mostly above about 42%, no sharp cut-off; inactive = mostly below about 42%
Active calls of the source: *; i = inactive; x = not tested or not shown. Rows were chosen to be rich in hits. Some 1.9% of all compounds tested hit in one or more screens of this group.

SMILES	TbMetRS inhib	Pemphigus Ab inh	NadD block	Rce1 inhib	core dimer inh	NadD conf
Cc1cc(NC(=O)C(C)SCC(=O)Nc2ccc(SC(F)F)cc2)no1 (configuration not stated)	0	x	-2	i	-4	x
N#CCC(=O)N/N=C/c1cc(Br)ccc1OCc1cccc2ccccc12	0	101	26*	i	22	29
COc1cccc(N(C(=O)Cn2nnc(-c3cccs3)n2)C(C(=O)NC2CCCCC2)c2ccncc2)c1 (configuration not stated)	0	97	33*	i	3	5
O=C(NNc1nc2c(F)cccc2s1)c1cc(=O)c2ccccc2o1	0	98	15	i	-1	x
Cc1ccnc2nc(C(=O)OCC(=O)c3ccc(NC(=O)CC(C)C)cc3)nn12	0	130	6	x	x	x
O=C(Nc1ccc(Cl)c(S(=O)(=O)N2CCOCC2)c1)c1cc(-c2ccccn2)nc2ccccc12	0	104	4	i	7	x
O=Cc1c(NCCN2CCOCC2)c2ccccc2[nH]c1=O	0	117	-3	i	-5	x
Cc1ccnc2nc(C(=O)Nc3cc(Cl)ccc3N3CCOCC3)nn12	-1	96	-7	i	9	x
CCN(CCn1cccn1)C(=O)CCc1nnc(CCc2ccccc2OC)o1	0	92	-5	i	-1	x
CCC(=O)Nc1ccc(NCc2ccc(-c3ccccc3)cc2)cc1	0	110	3	i	12	x
Cc1ccc(NS(=O)(=O)c2ccc(Cl)c(C(=O)Nc3ccccc3-c3nc4ccccc4[nH]3)c2)cc1C	-1	99	47*	i	29	13
O=C(Nc1ccc2ccccc2c1)C(c1ccccc1F)n1c(=O)c(-c2cc3ccccc3[nH]2)nc2ccccc21 (configuration not stated)	0	x	x	x	x	x
CN(C(=O)COC(=O)c1ccccc1Nc1ccccc1)C1CCS(=O)(=O)C1 (configuration not stated)	-1	98	-19	i	-3	x
CC(C)CCC(C)NC(=O)Cc1ccc(S(=O)(=O)N2CCOCC2)s1 (configuration not stated)	0	99	-3	i	-1	x
O=C(Nc1nnc(-c2ccc3c(c2)CCCC3)o1)c1ccc(Cl)cc1Cl	0	98	36*	i	41	24
CCCC(=O)Nc1ccccc1Sc1ncnc2scc(-c3ccccc3)c12	0	103	-3	i	1	x
CN(CC(=O)Nc1c(Cl)cccc1Cl)C(=O)c1ccccc1-c1nc2ccccc2s1	0	121	1	i	6	x
COc1ccc(-c2cc(CNc3nc(NC(C)C)nc4cc(-c5ccccc5)sc34)on2)cc1	0	x	34*	x	x	21
COc1cccc(C=C(C#N)C(=O)c2ccccc2)c1	-1	x	32*	x	x	18
S=C(N/N=C/c1ccccc1Cl)Nc1ccccc1	-1	101	-2	i	1	x
Cc1ccc(-c2cc(C(F)F)n3ncc(C(=O)Nc4c(C)nn(Cc5c(Cl)cccc5Cl)c4C)c3n2)cc1	0	95	32*	i	11	0
COc1cccc(NS(=O)(=O)CC23CCC(CC2=O)C3(C)C)c1 (configuration not stated)	-1	88	-3	i	-8	x
C=CCNc1ncnc2c1ncn2[C@H]1CN(Cc2ccc3c(c2)OCO3)C[C@@H](CO)O1	0	x	0	x	x	x
Cc1ccc(Cl)cc1N1CCN(S(=O)(=O)c2ccc3[nH]c(=O)c(=O)[nH]c3c2)CC1	0	99	37*	i	26	49*
Cc1ccc(Cn2c(SCCN3CCOCC3)nc3c2c(=O)n(C)c(=O)n3C)cc1	0	104	3	i	-4	x
SMILES	TbMetRS inhib	Pemphigus Ab inh	NadD block	Rce1 inhib	core dimer inh	NadD conf
O=S(=O)(Nc1cccc(-c2ccc(N3CCCCCC3)nn2)c1)c1ccccc1Cl	1	98	50*	i	26	36
Cc1cccc(-n2nc3c(c2NC(=O)c2ccco2)CSC3)c1C	0	87*	44*	i	49*	73*
CN(c1ccccc1)c1ccc(/C=C(/CCC(=O)O)c2nc3ccccc3s2)cc1[N+](=O)[O-]	0	x	43*	x	x	38
O=c1c2ccccc2ncn1-c1ccc(Cl)c(Cl)c1	-1	120	-5	i	-5	x
N#Cc1c(-c2ccco2)cc(-c2ccc(F)cc2)nc1N	-1	103	52*	i	23	1
CC(=O)Nc1sc2c(c1C#N)CCN(Cc1ccccc1)C2	0	97	0	i	-8	x
Cc1cccc2sc(NNC(=O)c3ccc(S(=O)(=O)N4CC(C)CC(C)C4)cc3)nc12 (configuration not stated)	-2	84	58*	i	26	54*
Nc1c(C(=O)Nc2ccc(S(=O)(=O)N3CCCC3)cc2)sc2nc3cc4c(cc3cc12)CCC4	1	102	32*	i	29	0
CCOC(=O)CS(=O)(=O)c1nc(-c2ccc(F)cc2)cc(C(F)(F)F)n1	-1	101	-3	i	1	x
Nc1cc(=O)[nH]c(SCC(=O)N2N=C(c3ccc4ccccc4c3)CC2c2ccccc2)n1 (configuration not stated)	1	85	40*	i	23	39
CSc1ccc(C=NNc2ccc(S(=O)(=O)Nc3ccccc3C(=O)O)cc2[N+](=O)[O-])cc1	0	72*	41*	x	x	21
COc1cc(Cn2c3ccc(NC(=O)CC(C)(C)C)cc3c(=O)n2C)ccc1F	0	x	-5	x	x	x
Cc1nn(CC(=O)NCCN2CCCCC2C)c(=O)c2cc(-c3ccccc3)nn12 (configuration not stated)	0	98	-7	i	5	x
O=C(NNc1nc2ccc(Cl)cc2s1)c1cc(-c2cccs2)nc2ccccc12	0	99	44*	i	20	48*
Cc1cnc(C=NNC(N)=S)c2cccc(N)c12	0	62	61*	x	x	9
Cc1cc(NC(=O)CCCC(=O)NCc2ccccc2)no1	-1	100	-2	i	3	x
COc1ccc(-c2csc(Nc3ccc(S(=O)(=O)Nc4cc(OC)nc(OC)n4)cc3)n2)cc1	1	116	28*	i	18	42
Cc1cccc(NC(=O)CSc2cc(C)c(C#N)c3nc4ccccc4n23)c1	0	89	43*	i	0	2
